Measured values reported in ChEMBL document CHEMBL1151735, “Further studies with the 2-amino-1,3-thiazol-4(5H)-one class of 11beta-hydroxysteroid dehydrogenase type 1 inhibitors: reducing pregnane X receptor activity and exploring activity in a monkey pharmacodynamic model” (J Med Chem, 2008).
pIC50, pKi: −log10 of the molar value.

Key:
[1] = target: T1, 11-beta-hydroxysteroid dehydrogenase 1 (Homo sapiens, UniProt P28845); assay: Inhibition of human recombinant 11beta-HSD1 expressed in Escherichia coli using [3H]cortisone by scintillation proximity assay
[2] = target: T1, 11-beta-hydroxysteroid dehydrogenase 1; assay: Inhibition of human 11beta-HSD1 expressed in CHO cells assessed as conversion of cortisone to cortisol by ELISA; assay type: cell-based
[3] = target: T2, Nuclear receptor subfamily 1 group I member 2 (Homo sapiens, UniProt O75469); assay: Transactivation of human PXR transfected in HEK cells at 20 uM by luciferase reporter gene assay relative to 12.5 uM rifampin; assay type: cell-based; conditions: hek293, 20 µM
T2 sequence (O75469 whole entry): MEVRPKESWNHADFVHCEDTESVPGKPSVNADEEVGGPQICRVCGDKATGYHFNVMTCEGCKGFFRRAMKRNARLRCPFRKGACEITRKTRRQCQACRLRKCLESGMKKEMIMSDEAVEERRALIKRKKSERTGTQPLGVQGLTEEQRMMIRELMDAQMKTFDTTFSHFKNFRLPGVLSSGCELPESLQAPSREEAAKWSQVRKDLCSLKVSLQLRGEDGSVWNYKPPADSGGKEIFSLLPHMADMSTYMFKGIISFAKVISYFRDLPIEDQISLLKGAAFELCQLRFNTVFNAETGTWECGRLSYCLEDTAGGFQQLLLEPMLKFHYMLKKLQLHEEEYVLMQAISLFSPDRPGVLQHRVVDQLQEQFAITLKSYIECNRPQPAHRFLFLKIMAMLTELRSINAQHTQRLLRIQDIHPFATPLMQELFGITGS
Procedure, shortened: (§1)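 HEK cells transfected with human PXR fused to a firefly luciferase reporter. Luciferase activity is expressed as percent of the 12.5 µM rifampin response. Run in triplicate; SEM reported.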

[4] = target: T3, 11-beta-hydroxysteroid dehydrogenase type 2 (Homo sapiens, UniProt P80365); assay: Inhibition of human 11beta-HSD2 expressed in CHO cells using [3H]cortisol by scintillation proximity assay; assay type: cell-based
T3 sequence (P80365 whole entry): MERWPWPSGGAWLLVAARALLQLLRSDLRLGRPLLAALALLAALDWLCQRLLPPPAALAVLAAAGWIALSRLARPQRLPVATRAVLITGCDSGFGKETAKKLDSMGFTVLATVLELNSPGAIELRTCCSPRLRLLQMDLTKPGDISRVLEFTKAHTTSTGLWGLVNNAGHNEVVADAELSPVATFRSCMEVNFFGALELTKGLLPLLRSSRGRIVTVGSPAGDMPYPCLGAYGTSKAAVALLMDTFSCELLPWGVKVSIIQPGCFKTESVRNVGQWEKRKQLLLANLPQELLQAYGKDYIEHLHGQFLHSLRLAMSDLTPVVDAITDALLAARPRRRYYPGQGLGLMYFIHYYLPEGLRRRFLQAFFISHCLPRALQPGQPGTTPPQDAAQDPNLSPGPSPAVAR
Procedure, shortened: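 Human 11β-HSD2 from CHO cells with [3H]cortisol 3 nM and NAD+ 300 µM, in 0.1 M sodium phosphate pH 7.6. 1 h at room temperature, then stopped with 18β-glycyrrhetinic acid. Anticortisol antibody and antimouse SPA beads added for 30 min; radiometric read-out.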

[5] = target: T4, PXR (nuclear receptor subfamily 1 group I member 2) (Homo sapiens, UniProt O75469); assay: Transactivation of human PXR transfected in HEK cells at 2 uM by luciferase reporter gene assay relative to 12.5 uM rifampin; assay type: cell-based; conditions: HEK293 cells transfected with human PXR, read-out: Activity; procedure, shortened: as §1
T4 sequence (O75469 whole entry): T2 sequence (O75469 whole entry)

[6] = test system: Hepatocyte; assay: Induction of CYP3A4 in cryopreserved human hepatocytes from male DJV donars with no adverse medical history or substance or alcohol abuse assessed as mRNA expression at 20 uM relative to 20 uM rifampin; assay type: functional
[7] = test system: Hepatocyte; assay: Induction of CYP3A4 in cryopreserved human hepatocytes from female NPV donars with history of tobacco and substance usage assessed as mRNA expression at 20 uM relative to 20 uM rifampin; assay type: functional
[8] = target: T5, Cytochrome P450 3A4 (Homo sapiens, UniProt P08684); assay: Induction of CYP3A4 activity in cryopreserved human hepatocytes from male DJV donars with no adverse medical history or substance or alcohol abuse at 20 uM relative to 20 uM rifampin
[9] = target: T5, Cytochrome P450 3A4; assay: Induction of CYP3A4 activity in cryopreserved human hepatocytes from female NPV donars with history of tobacco and substance usage at 20 uM relative to 20 uM rifampin

T1 sequence (P28845 whole entry): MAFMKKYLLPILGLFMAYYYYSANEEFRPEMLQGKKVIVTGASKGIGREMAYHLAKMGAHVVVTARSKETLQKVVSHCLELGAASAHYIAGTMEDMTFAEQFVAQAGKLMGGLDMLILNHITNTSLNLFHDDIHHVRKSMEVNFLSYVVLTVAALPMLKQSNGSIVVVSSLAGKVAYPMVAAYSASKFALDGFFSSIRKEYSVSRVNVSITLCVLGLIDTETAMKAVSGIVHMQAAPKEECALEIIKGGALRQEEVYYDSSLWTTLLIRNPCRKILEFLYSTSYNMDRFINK
T5 sequence (P08684 whole entry): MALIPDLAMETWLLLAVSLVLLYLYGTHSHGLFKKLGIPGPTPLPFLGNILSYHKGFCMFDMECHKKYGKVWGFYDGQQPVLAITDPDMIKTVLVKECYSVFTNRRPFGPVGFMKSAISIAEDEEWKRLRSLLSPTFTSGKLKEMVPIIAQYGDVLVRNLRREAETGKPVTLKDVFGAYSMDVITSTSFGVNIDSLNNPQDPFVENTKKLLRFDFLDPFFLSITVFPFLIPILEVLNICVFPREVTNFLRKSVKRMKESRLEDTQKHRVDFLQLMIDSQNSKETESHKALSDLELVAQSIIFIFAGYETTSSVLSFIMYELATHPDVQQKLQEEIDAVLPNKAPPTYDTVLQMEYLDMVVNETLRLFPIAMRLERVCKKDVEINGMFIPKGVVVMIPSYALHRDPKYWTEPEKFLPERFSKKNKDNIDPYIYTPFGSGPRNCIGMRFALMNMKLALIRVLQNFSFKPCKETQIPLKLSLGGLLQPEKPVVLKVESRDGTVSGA

Structure (SMILES)	pKi [1]	pIC50 [2]	Activity [3]	pIC50 [4]	activity at 2 µM [5]	also measured
C[C@H](NC1=NC(=O)C(C)(C2(O)CCC2)S1)c1ccc(F)cc1 (stereo not given in full)	7.31	7.49	26%	< 5.00	–	–
C[C@H](NC1=NC(=O)C(C)(c2ccc(C(N)=O)cc2)S1)c1ccc(F)cc1 (stereo not given in full)	–	–	9.3%	–	0.8%	–
C[C@H](NC1=NC(=O)C(C)(c2ccc(CO)cc2)S1)c1ccc(F)cc1 (stereo not given in full)	–	–	25%	–	2.3%	–
O=C(Nc1cccc(C(=O)N2CCC[C@@H]3CCCC[C@H]32)c1)c1ccccc1	–	7.85	–	–	–	–
C[C@H](NC1=NC(=O)C(C)(CC(C)(C)O)S1)c1ccc(F)cc1 (stereo not given in full)	–	–	28%	–	–	–
C[C@H](NC1=NC(=O)C(C)(C2(O)CCCC2)S1)c1ccc(F)cc1 (stereo not given in full)	7.60	7.96	61%	< 5.00	–	–
C[C@H](NC1=NC(=O)C(C)(c2ccc(C(=O)N3CCCC3)cc2)S1)c1ccc(F)cc1 (stereo not given in full)	–	–	35%	–	4.1%	–
C[C@H](NC1=NC(=O)[C@@](C)(C(F)(F)F)S1)c1ccccc1F	–	–	45%	–	–	Activity [6]: 110%; Activity [7]: 67%; Activity [8]: 64%; Activity [9]: 56%
C[C@H](NC1=NC(=O)C(C)(C(C)(C)O)S1)c1ccccc1F (stereo not given in full)	7.47	7.15	19%	< 5.00	–	–
